According to ChEMBL document CHEMBL4020832, “Development of (6 R)-2-Nitro-6-[4-(trifluoromethoxy)phenoxy]-6,7-dihydro-5 H-imidazo[2,1- b][1,3]oxazine (DNDI-8219): A New Lead for Visceral Leishmaniasis” (J Med Chem, 2018):
Values belong to the compound of their own block, whether it stands above or below them.

Tests used:
[1] = tested on: Liver; assay: Metabolic stability in human liver microsomes assessed as parent compound remaining at 0.5 uM after 0.5 hr; type: ADME, microsome
[2] = tested on: Liver; assay: Metabolic stability in CD-1 mouse liver microsomes assessed as parent compound remaining at 0.5 uM after 0.5 hr; type: ADME, microsome
[3] = Metabolic stability in hamster liver microsomes assessed as parent compound remaining at 0.5 uM after 0.5 hr; type: ADME, microsome; conditions: read-out: Stability
[4] = tested on: Liver; assay: Metabolic stability in human liver microsomes assessed as parent compound remaining at 1 uM after 1 hr; type: ADME, microsome
[5] = tested on: Liver; assay: Metabolic stability in CD-1 mouse liver microsomes assessed as parent compound remaining at 1 uM after 1 hr; type: ADME, microsome
[6] = Metabolic stability in hamster liver microsomes assessed as parent compound remaining at 1 uM after 1 hr; type: ADME, microsome; conditions: read-out: Stability
[7] = tested on: Mus musculus; assay: Cmax in Swiss albino mouse at 40 mg/kg, po by LC-MS/MS analysis; type: ADME, organism-based; parameters: dose 40 mg/kg, route oral; conditions: in vivo
[8] = tested on: Syrian golden hamster; assay: Oral bioavailability in golden Syrian hamster at 40 mg/kg by LC-MS/MS analysis; type: ADME, organism-based, Mesocricetus auratus; conditions: in vivo
[9] = tested on: Mus musculus; assay: Tmax in Swiss albino mouse at 40 mg/kg, po by LC-MS/MS analysis; type: ADME, organism-based; conditions: in vivo
[10] = Half life in Swiss albino mouse at 40 mg/kg, po by LC-MS/MS analysis; type: ADME, organism-based; conditions: in vivo
[11] = tested on: Mus musculus; assay: AUClast in Swiss albino mouse at 40 mg/kg, po after 24 to 48 hrs by LC-MS/MS analysis; type: ADME, organism-based; conditions: in vivo
[12] = Initial concentration in golden Syrian hamster at 2 mg/kg, iv by LC-MS/MS analysis; type: ADME, organism-based, Mesocricetus auratus; conditions: in vivo
In short: (§1)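 Fasted female golden Syrian hamsters given 2 mg/kg iv as a solution in 20% NMP and 40% PEG-400 in citrate buffer pH 3. Plasma concentrations determined by LC–MS/MS to derive PK parameters.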

[13] = Clearance in golden Syrian hamster at 2 mg/kg, iv by LC-MS/MS analysis; type: ADME, organism-based, Mesocricetus auratus; conditions: in vivo
[14] = Volume of distribution at steady state in golden Syrian hamster at 2 mg/kg, iv by LC-MS/MS analysis; type: ADME, organism-based, Mesocricetus auratus; conditions: in vivo, read-out: Vdss; in short: as §1
[15] = Half life in golden Syrian hamster at 2 mg/kg, iv by LC-MS/MS analysis; type: ADME, organism-based, Mesocricetus auratus; conditions: in vivo
In short: (§2)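 Fasted female golden Syrian hamsters. IV dose was 2 mg/kg as a solution in 20% NMP and 40% PEG-400 in citrate buffer (pH 3). Oral dosing at 40–50 mg/kg used PEG-400 as vehicle. Plasma was quantified by LC–MS/MS. AUClast was taken to the last time point (24 or 48 h).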

[16] = AUClast in golden Syrian hamster at 2 mg/kg, iv after 24 to 48 hrs by LC-MS/MS analysis; type: ADME, organism-based, Mesocricetus auratus; conditions: in vivo; in short: as §2
[17] = Cmax in golden Syrian hamster at 40 mg/kg, po by LC-MS/MS analysis; type: ADME, organism-based, Mesocricetus auratus; parameters: dose 40 mg/kg, route oral; conditions: in vivo; in short: as §2
[18] = Tmax in golden Syrian hamster at 40 mg/kg, po by LC-MS/MS analysis; type: ADME, organism-based, Mesocricetus auratus; conditions: in vivo
[19] = Half life in golden Syrian hamster at 40 mg/kg, po by LC-MS/MS analysis; type: ADME, organism-based, Mesocricetus auratus; conditions: in vivo
[20] = AUClast in golden Syrian hamster at 40 mg/kg, po after 24 to 48 hrs by LC-MS/MS analysis; type: ADME, organism-based, Mesocricetus auratus; conditions: in vivo; in short: as §2

Stability [1]: 92% | Stability [2]: 88% | remaining at 0.5 h, 0.5 µM [3]: 59%
Structure (SMILES): O=[N+]([O-])c1cn2c(n1)OC[C@@H](OCc1ccc(-c3ccc(OC(F)F)cc3)cn1)C2

Stability [1]: 73% | Stability [2]: 100% | remaining at 0.5 h, 0.5 µM [3]: 75%
Structure (SMILES): O=[N+]([O-])c1cn2c(n1)OC[C@@H](OCc1ccc(-c3ccc(OC(F)(F)F)cc3Cl)cn1)C2

Stability [1]: 88% | Stability [2]: 84% | remaining at 0.5 h, 0.5 µM [3]: 69%
Structure (SMILES): O=[N+]([O-])c1cn2c(n1)OC[C@@H](OCc1ccc(-c3ccc(OC(F)(F)F)cc3F)cn1)C2

Stability [4]: 16% | Stability [1]: 65% | Stability [5]: 27% | Stability [2]: 81% | remaining at 1 h, 1 µM [6]: 5.8% | remaining at 0.5 h, 0.5 µM [3]: 57%
Structure (SMILES): O=[N+]([O-])c1cn2c(n1)OC[C@H](OCc1ccc(-c3ccc(OC(F)(F)F)cc3Cl)cn1)C2

Stability [4]: 58% | Stability [1]: 85% | Stability [5]: 66% | Stability [2]: 77% | remaining at 1 h, 1 µM [6]: 10% | remaining at 0.5 h, 0.5 µM [3]: 37%
Structure (SMILES): O=[N+]([O-])c1cn2c(n1)OC[C@H](OCc1ccc(-c3ccc(F)cc3)cn1)C2

Cmax [7]: 32000 ng/mL | F [8]: 74% | Stability [4]: 27% | Stability [1]: 75% | Stability [5]: 40% | Stability [2]: 79% | remaining at 1 h, 1 µM [6]: 10% | remaining at 0.5 h, 0.5 µM [3]: 69% | Tmax [9]: 3.3 h | half-life [10]: 6.1 h | AUClast [11]: 265000 ng·h/mL | C0 [12]: 940 ng/mL | clearance [13]: 18 mL/min/kg | Vd [14]: 4.2 L/kg | half-life [15]: 3.9 h | AUC(0-t) [16]: 1890 ng·h/mL | Cmax [17]: 4200 ng/mL | Tmax [18]: 2 h | half-life [19]: 3.9 h | AUC(0-t) [20]: 26700 ng·h/mL
Structure (SMILES): O=[N+]([O-])c1cn2c(n1)OC[C@H](OCc1ccc(-c3ccc(OC(F)(F)F)cc3F)cn1)C2

F [8]: 37% | Stability [4]: 59% | Stability [5]: 57% | remaining at 1 h, 1 µM [6]: 5.2% | C0 [12]: 930 ng/mL | clearance [13]: 63 mL/min/kg | Vd [14]: 4 L/kg | half-life [15]: 0.83 h | AUC(0-t) [16]: 480 ng·h/mL | Cmax [17]: 1900 ng/mL | Tmax [18]: 0.75 h | half-life [19]: 0.83 h | AUC(0-t) [20]: 3950 ng·h/mL
Structure (SMILES): O=[N+]([O-])c1cn2c(n1)OC[C@H](OCc1ccc(-c3ccc(F)cc3F)cn1)C2

Cmax [7]: 16000 ng/mL | F [8]: 100% | Stability [4]: 27% | remaining at 1 h, 1 µM [6]: 10% | remaining at 0.5 h, 0.5 µM [3]: 61% | Tmax [9]: 4.7 h | half-life [10]: 9.4 h | AUClast [11]: 211000 ng·h/mL | C0 [12]: 650 ng/mL | clearance [13]: 23 mL/min/kg | Vd [14]: 8.2 L/kg | half-life [15]: 6.3 h | AUC(0-t) [16]: 1300 ng·h/mL | Cmax [17]: 5700 ng/mL | half-life [19]: 5.8 h | AUC(0-t) [20]: 62700 ng·h/mL
Structure (SMILES): O=[N+]([O-])c1cn2c(n1)OC[C@H](OCc1ccc(-c3ccc(OC(F)(F)F)cc3)cn1)C2

Stability [4]: 49% | Stability [1]: 71% | Stability [5]: 56% | Stability [2]: 86% | remaining at 1 h, 1 µM [6]: 11% | remaining at 0.5 h, 0.5 µM [3]: 45%
Structure (SMILES): O=[N+]([O-])c1cn2c(n1)OC[C@H](OCc1ccc(-c3ccc(OC(F)F)cc3)cn1)C2

The remaining lines, values behind:

Structure (SMILES): O=[N+]([O-])c1cn2c(n1)OC[C@@H](OCc1cccc(-c3ccc(F)cc3)n1)C2
Stability [1]: 96% | Stability [2]: 74%

Structure (SMILES): O=[N+]([O-])c1cn2c(n1)OC[C@@H](OCc1cccc(-c3ccc(OC(F)(F)F)cc3)n1)C2
Stability [1]: 75% | Stability [2]: 78% | remaining at 0.5 h, 0.5 µM [3]: 31%

Structure (SMILES): O=[N+]([O-])c1cn2c(n1)OC[C@H](OCc1cccc(-c3ccc(OC(F)(F)F)cc3)n1)C2
Stability [1]: 68% | Stability [2]: 68% | remaining at 0.5 h, 0.5 µM [3]: 31%

Structure (SMILES): O=C(Nc1ccccc1OC(F)(F)F)N[C@@H]1COc2nc([N+](=O)[O-])cn2C1
Stability [1]: 74% | Stability [2]: 43% | remaining at 0.5 h, 0.5 µM [3]: 64%

Structure (SMILES): O=[N+]([O-])c1cn2c(n1)OC[C@H](OCc1ccc(-c3ccc(OC(F)(F)F)cc3F)nc1)C2
Stability [4]: 37% | Stability [5]: 41% | remaining at 1 h, 1 µM [6]: 9.2% | clearance [13]: 8.8 mL/min/kg | Vd [14]: 3.2 L/kg | half-life [15]: 5.3 h | AUC(0-t) [16]: 3690 ng·h/mL | Cmax [17]: 4700 ng/mL | Tmax [18]: 3.3 h | half-life [19]: 5.8 h | AUC(0-t) [20]: 46500 ng·h/mL

Structure (SMILES): O=[N+]([O-])c1cn2c(n1)OC[C@H](Oc1ccc(-c3ccc(OC(F)(F)F)cc3)nc1)C2
Stability [4]: 40% | Stability [5]: 35%

Structure (SMILES): O=[N+]([O-])c1cn2c(n1)OC[C@H](OCc1ccc(-c3ccc(OC(F)F)cc3)nc1)C2
Stability [4]: 58% | Stability [5]: 56% | remaining at 1 h, 1 µM [6]: 7.9%

Structure (SMILES): O=[N+]([O-])c1cn2c(n1)OC[C@H](OCc1cccnc1-c1ccc(OC(F)(F)F)cc1)C2
Stability [4]: 35% | Stability [5]: 44% | remaining at 1 h, 1 µM [6]: 3%

Structure (SMILES): O=[N+]([O-])c1cn2c(n1)OC[C@H](NCc1ccc(OC(F)(F)F)cc1)C2
Stability [5]: 61% | remaining at 1 h, 1 µM [6]: 7.5%

Structure (SMILES): CC1(C)Oc2nc([N+](=O)[O-])cn2CC1OCc1ccc(OC(F)(F)F)cc1 (stereo not given)
Stability [4]: 92% | Stability [5]: 72%

Structure (SMILES): O=[N+]([O-])c1cn2c(n1)OC[C@H](OCc1ncccc1-c1ccc(OC(F)(F)F)cc1)C2
Stability [4]: 8% | Stability [5]: 0.2%

Structure (SMILES): O=[N+]([O-])c1cn2c(n1)OC[C@H](OCc1cccc(-c3ccc(F)cc3)n1)C2
Stability [1]: 79% | Stability [2]: 68%

Structure (SMILES): O=C(N[C@H]1COc2nc([N+](=O)[O-])cn2C1)c1cccc(OC(F)(F)F)c1
remaining at 1 h, 1 µM [6]: 59%

Structure (SMILES): O=[N+]([O-])c1cn2c(n1)OC[C@H](Oc1ccc(-c3ccc(F)cc3)nc1)C2
Stability [4]: 73% | Stability [5]: 59%

Structure (SMILES): O=[N+]([O-])c1cn2c(n1)OC[C@H](OCc1ccc(OC(F)(F)F)cc1)C2
Stability [5]: 86% | remaining at 0.5 h, 0.5 µM [3]: 31%

Structure (SMILES): O=[N+]([O-])c1cn2c(n1)OC[C@@H](OCc1csc(-c3ccc(OC(F)(F)F)cc3)n1)C2
Stability [1]: 78% | Stability [2]: 75% | remaining at 0.5 h, 0.5 µM [3]: 43%

Structure (SMILES): O=[N+]([O-])c1cn2c(n1)OC[C@@H](OCc1ccn(-c3ccc(OC(F)(F)F)cc3)n1)C2
Stability [4]: 87% | Stability [5]: 67%

Structure (SMILES): O=[N+]([O-])c1cn2c(n1)OC[C@@H](OCc1ccc(OC(F)(F)F)cc1)C2 [PRETOMANID]
Stability [4]: 82%
